Measured values of several laboratories.
Protocols differ between the studies behind these lines.
Target: Serine/threonine-protein kinase mTOR (MTOR, Homo sapiens, UniProt P42345)

SMILES | test | setting | measurement | value
CCCCC(=O)Nc1ccc(-c2ccc3ncn(CCC)c(=O)c3c2)cn1 | binding, competition with immobilised ligand | 0.5 µM | remaining binding | 67%
Cc1cc(O)c(-c2ccc([C@@H](C)CN(C)C)cc2)c2c1[nH]c(=O)c1sccc12 | cell-free assay, inhibitor | 0.1 µM | inhibition | 9.2%
CN1CCN(C(=O)c2ccc(NC(=O)Nc3ccc(N(C)c4ccnc(Nc5ccc(CS(C)(=O)=O)cc5)n4)cc3)cc2)CC1 | binding | 1 µM | remaining binding | 100%
C=CC(=O)N1CCC([C@@H]2CCNc3c(C(N)=O)c(-c4ccc(Oc5ccccc5)cc4)nn32)CC1 | enzyme activity, inhibitor | 1 µM | inhibition | 0%
COc1ccc2[nH]c3c4[nH]c5ccc(OC)cc5c4c4c(c3c2c1)C(=O)NC4=O | binding | 1 µM | remaining binding | 100%
CO[C@@H]1[C@H](N(C)C(=O)c2ccccc2)C[C@H]2O[C@]1(C)n1c3ccccc3c3c4c(c5c6ccccc6n2c5c31)C(=O)NC4 | enzyme activity, inhibitor | 1 µM | inhibition | 0%
COc1ccc2oc(-c3ccc4nc(N)oc4c3)c/c(=N\c3ccccc3NC(=O)CCN)c2c1 | cell-free assay | 1 µM | remaining signal | 7%
C1=C/COCc2cc(ccc2OCCN2CCCC2)Nc2nccc(n2)-c2cccc(c2)COC/1 | binding | 0.1 µM | remaining binding | 72%
